In paper PMC3268193 (British Journal of Pharmacology, 2012):
Numbering of substitutions follows the chain as printed. “Also recorded” adds a separate entry of the source.

Columns and labels:
DelD P2X1 receptor = target: T1, DelD P2X1 receptor (Homo sapiens, UniProt P51575, D154F/DEL118-152/DEL160-165/K157P/V156D); experiment: Two-electrode voltage clamp, deletion mutant DelD P2X1; type: cell-based; conditions: ATP up to 10 mM
T1 sequence (P51575 with tags, fused parts or gaps DEL118-152/D154F/V156D/K157P/DEL160-165): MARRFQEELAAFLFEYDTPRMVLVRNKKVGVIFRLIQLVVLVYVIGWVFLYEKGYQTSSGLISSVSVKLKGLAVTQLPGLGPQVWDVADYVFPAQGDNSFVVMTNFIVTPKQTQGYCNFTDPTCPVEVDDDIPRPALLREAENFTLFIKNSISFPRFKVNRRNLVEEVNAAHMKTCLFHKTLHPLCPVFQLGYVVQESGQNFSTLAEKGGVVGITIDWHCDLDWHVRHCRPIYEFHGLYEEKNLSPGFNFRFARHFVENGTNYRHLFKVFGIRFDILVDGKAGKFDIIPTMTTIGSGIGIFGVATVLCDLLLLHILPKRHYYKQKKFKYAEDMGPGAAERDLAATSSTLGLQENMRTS
Procedure, shortened: (§1)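 Human P2X1 deletion-mutant cRNA made by T7 in vitro transcription and injected into stage V Xenopus laevis oocytes. Oocytes kept at 18°C in ND96 (pH 7.5, with gentamicin) and recorded 2–6 days later. Two-electrode voltage clamp at −60 mV, with 1.8 mM BaCl2 replacing CaCl2 in the bath.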

human P2X2 receptor WT = target: T2, human P2X2 receptor WT (Homo sapiens, UniProt Q9UBL9); experiment: Two-electrode voltage clamp, WT P2X2 receptor in Xenopus oocytes; type: cell-based; conditions: P2X2 WT
T2 sequence (Q9UBL9 1-471): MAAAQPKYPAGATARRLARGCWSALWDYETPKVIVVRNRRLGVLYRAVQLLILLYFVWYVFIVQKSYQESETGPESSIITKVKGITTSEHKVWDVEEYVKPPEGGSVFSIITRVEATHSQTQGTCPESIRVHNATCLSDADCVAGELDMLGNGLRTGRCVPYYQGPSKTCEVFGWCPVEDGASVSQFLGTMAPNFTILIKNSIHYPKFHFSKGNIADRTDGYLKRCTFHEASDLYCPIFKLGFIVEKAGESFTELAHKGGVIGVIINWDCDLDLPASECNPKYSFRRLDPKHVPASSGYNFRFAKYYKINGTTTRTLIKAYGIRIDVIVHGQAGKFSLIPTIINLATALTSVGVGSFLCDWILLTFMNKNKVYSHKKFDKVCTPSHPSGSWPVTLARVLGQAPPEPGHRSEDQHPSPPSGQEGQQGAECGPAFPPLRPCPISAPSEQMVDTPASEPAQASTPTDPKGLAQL

P2X1 Del mutant receptor = experiment: Two-electrode voltage clamp, deletion mutant P2X1 Del; type: cell-based, human; conditions: ATP 100 µM, up to 10 mM
Procedure, shortened: as §1

[1] = target: T3, P2X2 receptor mutant D136K (Homo sapiens, UniProt Q9UBL9, D148K); experiment: Two-electrode voltage clamp, P2X2 mutant D136K; type: cell-based; conditions: read-out: ATP EC50
T3 sequence (Q9UBL9 1-471 D148K): T2 sequence (Q9UBL9 1-471) with D148K

[2] = target: Dictyostelium P2X receptors; conditions: read-out: EC50 for ATP; ref Ludlow et al., 2009; cited from earlier work
P2X1 Cys2(1-6) chimera = target: T4, P2X1 Cys2(1-6) chimera (Homo sapiens, UniProt P51575, A118P/A137L/A141G/A151Y/D154G/DEL120-123/E128S/F152Y/G124S/G131D/I144L/I161V/INS125RVHNAT/INS150P/K127L/K136E/K138D/K140L/K148R/N153Q/P134A/Q142N/R139M/S130A/T133V/T155P/V156S); experiment: Two-electrode voltage clamp, chimera P2X1 Cys2; type: cell-based; conditions: P2X1 Cys2(1-6)
T4 sequence (P51575 with tags, fused parts or gaps A118P/DEL120-123/G124S/INS125RVHNAT/K127L/E128S/S130A/G131D/T133V/P134A/K136E/A137L/K138D/R139M/K140L/A141G/Q142N/I144L/K148R/INS150P/A151Y/F152Y/N153Q/D154G/T155P/V156S/I161V): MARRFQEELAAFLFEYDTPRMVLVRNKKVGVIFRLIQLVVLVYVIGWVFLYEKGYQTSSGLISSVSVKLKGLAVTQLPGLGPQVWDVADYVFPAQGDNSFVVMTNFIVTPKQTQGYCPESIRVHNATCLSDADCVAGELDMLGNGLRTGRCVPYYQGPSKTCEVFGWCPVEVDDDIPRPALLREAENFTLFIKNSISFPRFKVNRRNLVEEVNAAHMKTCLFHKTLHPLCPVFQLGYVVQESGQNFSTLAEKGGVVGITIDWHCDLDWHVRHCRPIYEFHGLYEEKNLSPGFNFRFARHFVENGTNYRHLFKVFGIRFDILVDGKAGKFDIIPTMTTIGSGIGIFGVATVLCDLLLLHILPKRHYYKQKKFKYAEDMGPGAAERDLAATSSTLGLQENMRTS

human P2X1 receptor WT = target: T5, human P2X1 receptor WT (Homo sapiens, UniProt P51575); experiment: Two-electrode voltage clamp, WT P2X1 receptor in Xenopus oocytes; type: cell-based
T5 sequence (P51575 1-399): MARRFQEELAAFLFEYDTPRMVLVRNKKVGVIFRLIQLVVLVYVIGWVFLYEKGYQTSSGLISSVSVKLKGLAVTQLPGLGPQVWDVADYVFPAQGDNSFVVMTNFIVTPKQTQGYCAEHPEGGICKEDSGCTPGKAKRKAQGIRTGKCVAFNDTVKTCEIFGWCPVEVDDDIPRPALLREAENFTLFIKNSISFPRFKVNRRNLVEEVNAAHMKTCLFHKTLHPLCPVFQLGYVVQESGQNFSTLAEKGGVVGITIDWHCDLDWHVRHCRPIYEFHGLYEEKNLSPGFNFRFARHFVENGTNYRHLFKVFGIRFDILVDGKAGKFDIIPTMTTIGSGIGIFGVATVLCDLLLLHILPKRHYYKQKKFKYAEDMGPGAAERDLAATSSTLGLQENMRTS

With `Nc1ncnc2c1ncn2[C@@H]1O[C@H](COP(=O)(O)OP(=O)(O)OP(=O)(O)O)[C@@H](O)[C@H]1O` [ATP] as the compound, how does the ATP-evoked current (DelD P2X1 receptor) read?
The ATP-evoked current was “little or no response”.

And the Decay of current (human P2X2 receptor WT; 100 µM ATP, 3 s application)?
The Decay of current was “no decay at end of 3 s pulse”.

And the EC50 (human P2X2 receptor WT; read-out: ATP EC50)?
Its EC50 is about 10 µM.

And the ATP-evoked current (P2X1 Del mutant receptor)?
The ATP-evoked current was “barely detectable inward currents; also recorded: ineffective”.

And the EC50 [1]?
Its EC50 is 3.87 µM.

And the EC50 [2]?
The EC50 was 100 to 500 µM.

And the “Decay Time” value (P2X1 Cys2(1-6) chimera; 100% to 50% decay)?
Its value is 1305 ± 176 ms.

What about the EC50 (P2X1 Cys2(1-6) chimera; read-out: ATP EC50) of the same compound?
The EC50 was about 3000 nM.

What about the “Decay Time” value (human P2X1 receptor WT; P2X1 WT, 100% to 50% decay of current) of the same compound?
The value was 495 ± 45 ms.

What about the “Peak amplitude of inward current” value (human P2X1 receptor WT; WT P2X1, ATP 100 µM, n = 12) of the same compound?
Its value is −9188 ± 590 nA.

And the EC50 (human P2X1 receptor WT; read-out: ATP EC50, P2X1 WT)?
The EC50 was about 750 nM.
